{"source": "ChEMBL document CHEMBL2163316", "about": "“Discovery of (S)-6-(3-cyclopentyl-2-(4-(trifluoromethyl)-1H-imidazol-1-yl)propanamido)nicotinic acid as a hepatoselective glucokinase activator clinical candidate for treating type 2 diabetes mellitus” (J Med Chem, 2012)", "key": {"[1]": {"assay": "Drug excretion in rat bile", "assay_type": "ADME, tissue-based", "settings": "read-out: Drug excretion"}, "Canis familiaris [2]": {"system": "Canis familiaris", "assay": "fCmax in dog at 5 mg/kg, po", "assay_type": "ADME, organism-based, Canis lupus familiaris", "design": "dose 5 mg/kg, route oral", "settings": "in vivo"}, "Rhesus monkey [3]": {"system": "Rhesus monkey", "assay": "fCmax in monkey at 3 mg/kg, po", "assay_type": "ADME, organism-based, Macaca mulatta", "design": "dose 3 mg/kg, route oral", "settings": "in vivo"}, "[4]": {"assay": "Fraction absorbed in portal vein cannulated rat at 5 mg/kg, po", "settings": "in vivo, read-out: Fabs"}, "Rattus norvegicus [5]": {"system": "Rattus norvegicus", "assay": "fCmax in rat at 5 mg/kg, po", "assay_type": "ADME, organism-based", "design": "dose 5 mg/kg, route oral", "settings": "in vivo"}, "Rattus norvegicus [6]": {"system": "Rattus norvegicus", "assay": "fAUC (0 to 24 hrs) in rat at 1 mg/kg, iv", "assay_type": "ADME, organism-based", "design": "dose 1 mg/kg, route intravenous", "settings": "in vivo"}, "[7]": {"assay": "Oral bioavailability in rat at 5 mg/kg", "assay_type": "ADME, organism-based", "settings": "in vivo", "outline": "(§1)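 Pharmacokinetic parameters are the geometric mean of n = 2 animals per group unless otherwise noted.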"}, "Canis familiaris [8]": {"system": "Canis familiaris", "assay": "fCmax in dog at 1 mg/kg, iv", "assay_type": "ADME, organism-based, Canis lupus familiaris", "design": "dose 1 mg/kg, route intravenous", "settings": "in vivo"}, "Rattus norvegicus [9]": {"system": "Rattus norvegicus", "assay": "fCmax in rat at 1 mg/kg, iv", "assay_type": "ADME, organism-based", "design": "dose 1 mg/kg, route intravenous", "settings": "in vivo"}, "Rattus norvegicus [10]": {"system": "Rattus norvegicus", "assay": "fAUC (0 to 24 hrs) in rat at 5 mg/kg, po", "assay_type": "ADME, organism-based", "design": "dose 5 mg/kg, route oral", "settings": "in vivo"}, "[11]": {"assay": "Volume of distribution at steady state in rat at 1 mg/kg, iv", "assay_type": "ADME, organism-based", "design": "dose 1 mg/kg, route intravenous", "settings": "in vivo, read-out: Vdss", "outline": "as §1"}, "[12]": {"assay": "Oral bioavailability in dog at 5 mg/kg", "assay_type": "ADME, organism-based, Canis lupus familiaris", "settings": "in vivo"}, "Canis familiaris [13]": {"system": "Canis familiaris", "assay": "fAUC (0 to 24 hrs) in dog at 1 mg/kg, iv", "assay_type": "ADME, organism-based, Canis lupus familiaris", "design": "dose 1 mg/kg, route intravenous", "settings": "in vivo"}, "[14]": {"assay": "Ratio of free drug uptake in brain to plasma of Wistar rat at 100 mg/kg, po administered for 28 days measured 4 hrs post last dosing", "assay_type": "ADME, organism-based", "design": "dose 100 mg/kg, route oral", "settings": "BLD = below limit of detection", "outline": "(§2)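 Oral repeat dosing: rats for 28 days, dogs for 4 days. Plasma, liver, pancreas and brain were sampled at 4 h postdose on the last day. Ratios use free drug concentrations, converted with unbound fractions from equilibrium dialysis (plasma at 50 μM, tissues at 1 μM). BLQ = below limit of quantification.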"}, "Rhesus monkey [15]": {"system": "Rhesus monkey", "assay": "fCmax in monkey at 0.5 mg/kg, iv", "assay_type": "ADME, organism-based, Macaca mulatta", "design": "dose 0.5 mg/kg, route intravenous", "settings": "in vivo"}, "[16]": {"assay": "Renal excretion in rat", "assay_type": "ADME, organism-based, Kidney", "settings": "urine, read-out: Drug excretion"}, "[17]": {"assay": "Volume of distribution at steady state in monkey at 0.5 mg/kg, iv", "assay_type": "ADME, organism-based, Macaca mulatta", "design": "dose 0.5 mg/kg, route intravenous", "settings": "rhesus monkey, in vivo, read-out: Vdss", "outline": "as §1"}, "[18]": {"assay": "Kinetic solubility of the compound", "assay_type": "physicochemical", "settings": "read-out: Kinetic_solubility"}, "[19]": {"assay": "Ratio of free drug uptake in pancreas to plasma of dog at 50 mg/kg, po administered for 4 days measured 4 hrs post last dosing", "assay_type": "ADME, organism-based, Canis lupus familiaris", "design": "dose 50 mg/kg, route oral", "outline": "as §2"}, "[20]": {"assay": "Thermodynamic solubility of the compound at pH 6.5", "assay_type": "physicochemical", "settings": "buffer, read-out: Therm_solubility"}, "[21]": {"assay": "Ratio of free drug uptake in pancreas to plasma of Wistar rat at 100 mg/kg, po administered for 28 days measured 4 hrs post last dosing", "assay_type": "ADME, organism-based", "design": "dose 100 mg/kg, route oral", "outline": "as §2"}, "Rhesus monkey [22]": {"system": "Rhesus monkey", "assay": "fAUC (0 to 24 hrs) in monkey at 3 mg/kg, po", "assay_type": "ADME, organism-based, Macaca mulatta", "design": "dose 3 mg/kg, route oral", "settings": "in vivo"}, "[23]": {"assay": "Ratio of free drug uptake in brain to plasma of dog at 50 mg/kg, po administered for 4 days measured 4 hrs post last dosing", "assay_type": "ADME, organism-based, Canis lupus familiaris", "design": "dose 50 mg/kg, route oral", "settings": "read-out: BPR", "outline": "as §2"}, "Rhesus monkey [24]": {"system": "Rhesus monkey", "assay": "fAUC (0 to 24 hrs) in monkey at 0.5 mg/kg, iv", "assay_type": "ADME, organism-based, Macaca mulatta", "design": "dose 0.5 mg/kg, route intravenous", "settings": "in vivo"}, "[25]": {"assay": "Volume of distribution at steady state in dog at 1 mg/kg, iv", "assay_type": "ADME, organism-based, Canis lupus familiaris", "design": "dose 1 mg/kg, route intravenous", "settings": "in vivo, read-out: Vdss", "outline": "as §1"}, "Canis familiaris [26]": {"system": "Canis familiaris", "assay": "fAUC (0 to 24 hrs) in dog at 5 mg/kg, po", "assay_type": "ADME, organism-based, Canis lupus familiaris", "design": "dose 5 mg/kg, route oral", "settings": "in vivo"}, "[27]": {"assay": "Oral bioavailability in monkey at 3 mg/kg", "assay_type": "ADME, organism-based, Macaca mulatta", "settings": "rhesus monkey, in vivo", "outline": "as §1"}, "[28]": {"assay": "Ratio of free drug uptake in liver to plasma of Wistar rat at 100 mg/kg, po administered for 28 days measured 4 hrs post last dosing", "assay_type": "ADME, organism-based", "design": "dose 100 mg/kg, route oral", "outline": "as §2"}, "[29]": {"assay": "Ratio of free drug uptake in liver to plasma of dog at 50 mg/kg, po administered for 4 days measured 4 hrs post last dosing", "assay_type": "ADME, organism-based, Canis lupus familiaris", "design": "dose 50 mg/kg, route oral", "outline": "as §2"}}}
{"compound": "O=C(O)c1ccc(NC(=O)[C@H](CC2CCCC2)n2cnc(C(F)(F)F)c2)nc1", "note": "[PF-04991532]", "values": [{"measurement": "dose excreted", "setting": "[1]", "value": 62, "unit": "%"}, {"measurement": "fCmax", "setting": "Canis familiaris [2]", "value": 23.3, "unit": "ng/mL"}, {"measurement": "fCmax", "setting": "Rhesus monkey [3]", "value": 13.6, "unit": "ng/mL"}, {"measurement": "Fa", "setting": "[4]", "value": 53, "unit": "%"}, {"measurement": "fCmax", "setting": "Rattus norvegicus [5]", "value": 5.4, "unit": "ng/mL"}, {"measurement": "fAUC", "setting": "Rattus norvegicus [6]", "value": 34.7, "unit": "ng·h/mL"}, {"measurement": "bioavailability", "setting": "[7]", "value": 18, "unit": "%"}, {"measurement": "fCmax", "setting": "Canis familiaris [8]", "value": 479, "unit": "ng/mL"}, {"measurement": "fCmax", "setting": "Rattus norvegicus [9]", "value": 176, "unit": "ng/mL"}, {"measurement": "fAUC", "setting": "Rattus norvegicus [10]", "value": 30.3, "unit": "ng·h/mL"}, {"measurement": "Vd", "setting": "[11]", "value": 2, "unit": "L/kg"}, {"measurement": "bioavailability", "setting": "[12]", "value": 18, "unit": "%"}, {"measurement": "fAUC", "setting": "Canis familiaris [13]", "value": 79.1, "unit": "ng·h/mL"}, {"measurement": "BPR", "setting": "[14]", "value": "BLD"}, {"measurement": "fCmax", "setting": "Rhesus monkey [15]", "value": 219, "unit": "ng/mL"}, {"measurement": "dose excreted", "setting": "[16]", "value": 11, "unit": "%"}, {"measurement": "Vd", "setting": "[17]", "value": 0.7, "unit": "L/kg"}, {"measurement": "solubility kinetic", "setting": "[18]", "value": 524, "unit": "µM"}, {"measurement": "Kp uu at 4 h", "setting": "[19]", "value": 0.25}, {"measurement": "solubility thermodynamic", "setting": "[20]", "value": 4200, "unit": "µg/mL"}, {"measurement": "Kp uu at 4 h", "setting": "[21]", "value": 0.14}, {"measurement": "fAUC", "setting": "Rhesus monkey [22]", "value": 94.7, "unit": "ng·h/mL"}, {"measurement": "Kp uu at 4 h", "setting": "[23]", "value": 0.009}, {"measurement": "fAUC", "setting": "Rhesus monkey [24]", "value": 46.2, "unit": "ng·h/mL"}, {"measurement": "Vd", "setting": "[25]", "value": 1.6, "unit": "L/kg"}, {"measurement": "fAUC", "setting": "Canis familiaris [26]", "value": 72.6, "unit": "ng·h/mL"}, {"measurement": "bioavailability", "setting": "[27]", "value": 35, "unit": "%"}, {"measurement": "Kp uu at 4 h", "setting": "[28]", "value": 10.5}, {"measurement": "Kp uu at 4 h", "setting": "[29]", "value": 14.5}]}
